Source: PubChem
PRMT1 FP inh: PRMT1 methyltransferase inhibitors, primary screen, biochemical, fluorescence polarization | inhibition, % at 2.79 µM | recombinant PRMT1, activity-based probe fluorescence polarization | hit rate 1.3% among 370,000;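 active = inhibition above about 21% made by adding two undisclosed values, limit read from the data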
ABHD4 inh: ABHD4 inhibitors, primary screen, biochemical, fluorescence polarization, mouse; AID 720543, 2013; purified mABHD4, FP-Rh probe fluorescence polarization; hit rate 0.54% among 370,000; inhibition, % at 8.92 µM; (Lyso)-N-acylphosphatidylethanolamine lipase (Mus musculus), Q8VD66;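 active = inhibition exceeding the mean over every tested compound plus 3 SD, cut at about 30% in these data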;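 also: 0% = plate median of compound wells and 100% = S159A mutant with DMSO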
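Doses – 8.92 µM, single dose · Material – wild-type mouse ABHD4 protein · Replication – single well per compound (singlicate) · Measure – percent inhibition of probe binding, normalized to plate controls · Schedule – 45 min compound pre-incubation plus 60 min probe step, 25 °C · Detection – fluorescence polarization with parallel and perpendicular emission, 525/598 nm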
SIAE primary: human SIAE inhibitors, primary screen, biochemical, fluorescence polarization, FP-Rh probe, 1536-well HTS. Sialate O-acetylesterase (Homo sapiens), Q9HAT2. SIAE FP-Rh probe binding. inhibition, % at 9.66 µM. hit rate 0.69% among 370,000;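 active = inhibition above a cutoff: mean of compounds within the control limits plus 3 SD of those, cut at about 17% in these data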;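 also: 0% = plate median of compound wells and 100% = probe without SIAE protein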
Target sequence (Q9HAT2 whole entry, looked up): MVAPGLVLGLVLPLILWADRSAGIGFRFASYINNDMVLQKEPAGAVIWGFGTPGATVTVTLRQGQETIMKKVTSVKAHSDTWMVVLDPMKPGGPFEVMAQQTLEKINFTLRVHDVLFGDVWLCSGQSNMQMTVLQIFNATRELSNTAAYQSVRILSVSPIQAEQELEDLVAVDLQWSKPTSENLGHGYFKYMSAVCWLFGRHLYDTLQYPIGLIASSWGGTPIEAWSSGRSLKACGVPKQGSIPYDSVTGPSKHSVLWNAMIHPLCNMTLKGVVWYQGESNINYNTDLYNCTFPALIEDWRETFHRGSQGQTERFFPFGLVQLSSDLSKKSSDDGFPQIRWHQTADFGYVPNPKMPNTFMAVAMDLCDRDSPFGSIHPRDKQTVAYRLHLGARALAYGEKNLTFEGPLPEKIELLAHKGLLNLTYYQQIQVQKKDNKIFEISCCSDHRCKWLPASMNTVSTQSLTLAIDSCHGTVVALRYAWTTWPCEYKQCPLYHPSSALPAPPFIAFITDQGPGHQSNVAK
TCR-CD3 inh: inhibitors of human TCR-CD3 interaction, primary screen, biochemical, fluorescence, TAMRA-labeled TCR probe. inhibition, % at 9.4 µM. hit rate 0.37% among 360,000. AID 651800, 2012; in the data active = inhibition above about 19%;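 also: recombinant mutant TCR 2C K166C tagged with TAMRA read by polarization; 0% = receptor in buffer alone and 100% = receptor with positive control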
rCAG binder: binders of r(CAG) RNA repeats, primary screen, biochemical, fluorescence. r(CAG) RNA repeat, TO-PRO-1 dye displacement fluorescence. inhibition, % at 3 µM. hit rate 1.3% among 370,000;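 active = inhibition above the plate cutoff, the mean of all test compounds on that plate plus 3 SD, cut at about 35% in these data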;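 also: 0% = DMSO alone and 100% = 100 µM mitoxantrone as full dye displacement; higher means more dye released from RNA so lower well fluorescence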
PRMT1 inh conf: PRMT1 methyltransferase inhibitors, confirmation, biochemical, fluorescence polarization, triplicate | recombinant His-PRMT1, activity-based probe fluorescence polarization | inhibition, % at 2.79 µM | hit rate 42% among 3,300 | shares compounds with PRMT1 FP inh | AID 687036, 2013;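 active = mean inhibition across replicates above the hit cutoff derived for the earlier primary screen, cut at about 22% in these data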
Numbers without * were called inactive; / = not tested or not shown. A selection: hits, their analogues and other compounds. The true share with any hit is near 3.3%.

SMILES	PRMT1 FP inh	ABHD4 inh	SIAE primary	TCR-CD3 inh	rCAG binder	PRMT1 inh conf
Cc1ccsc1/C=N/NC(=O)c1ccc2ccccc2c1	0.0	-20.9	-31.0	-0.8	1.8	/
O=C(O)c1ccccc1/C=N/Nc1ccc(S(=O)(=O)N2CCOCC2)cc1[N+](=O)[O-]	6.2	13.9	7.5	3.3	6.7	/
O=C(O)CNc1nc(-c2ccccc2)nc2c1oc1ccccc12	-0.7	-8.0	3.6	6.0	11.8	/
Cc1ccnc(NC(=S)N2CC3CN(c4cccc(C(F)(F)F)c4)CC3C2)c1 (stereo unspecified)	25.4*	13.2	-0.6	/	/	22.8*
Cc1ccc(C)c(Cn2c(=O)n(CCCC(=O)NCc3ccco3)c(=O)c3ccccc32)c1	101.9*	-0.7	2.8	-3.3	-3.1	-2.0
Cc1ccc(-c2cc(-c3ccc4c(c3)OCO4)c(C#N)c(N)n2)o1	44.4*	-12.1	-13.8	0.5	11.4	30.6*
O=C(c1ccccc1)N1CCN(C(=O)c2nn3c(C(F)(F)F)cc(-c4ccco4)nc3c2Br)CC1	29.9*	19.7	14.7	-4.1	29.6	2.9
O=C1CCCN1CCC1CCN(C2CC(=O)N(c3ccc(F)cc3)C2=O)CC1 (stereo unspecified)	47.6*	7.1	-0.3	9.3	-1.3	7.0
N#Cc1ccc(Oc2cccc3cccnc23)c([N+](=O)[O-])c1	26.5*	5.3	-0.2	-1.9	-32.9	4.9
C=CCn1c(SCC(=O)OC(C)C)nnc1-c1ccc(C)cc1	39.8*	2.1	3.3	/	-3.0	-2.8
O=C(O)Cn1c(O)c(C2=c3ccccc3=NC2=O)sc1=O	27.4*	8.4	5.3	2.6	12.2	9.6
COc1cc(/C=N/n2c(-c3n[nH]c4c3CCC4)n[nH]c2=S)cc(OC)c1O	16.5	-3.6	-4.7	11.5	-1.0	/
CCN(CC)CCCNC(=O)/C=C/C(=O)O	27.3*	-0.1	1.8	-3.6	0.2	-1.0
Fc1ccc(-c2n[nH]c(=S)n2/N=C/c2c[nH]c3ccccc23)cc1	30.9*	0.5	-1.2	-1.6	24.9	22.4*
CCCOc1ccc(C(=O)Nc2ccc(S(=O)(=O)Nc3cc(C)nc(C)n3)cc2)cc1	-0.1	-6.0	-6.7	1.2	25.3	/
S=c1[nH]nc(-c2ccco2)n1/N=C/C=C/c1ccco1	12.9	16.7	5.5	18.7	19.5	/
CCCCC(=O)NNC(=O)c1c(O)c2ccccc2[nH]c1=O	-3.4	-5.7	-9.3	17.7	1.4	/
COc1ccc(NC(=S)NC(=O)/C=C/c2ccco2)c(OC)c1	1.6	-1.2	9.6	7.4	7.0	/
Cc1ccc(C)c(S(=O)(=O)N2CCN(Cc3cc4c(cc3O)OCO4)CC2)c1	45.5*	-12.5	10.6	-6.1	5.9	8.3
Clc1ccc(/C=N/Nc2ncnc3nc[nH]c23)cc1	7.5	-2.0	1.7	-0.6	2.7	/
CCC1CCCCN1S(=O)(=O)c1ccc(NC(=O)c2nc(S(C)(=O)=O)ncc2Cl)cc1 (stereo unspecified)	50.2*	-0.7	2.5	-3.2	3.9	46.7*
CCn1c(C)c(C(C)=O)c(N2CCN(c3ccccc3)CC2)nc1=S	36.9*	19.3	-0.9	2.8	-14.2	1.6
Clc1cccc(N2CCN(c3nnnn3-c3ccccc3)CC2)c1	-2.4	0.6	-0.8	0.7	-6.5	/
COc1ccc(N2CCN(C(=O)CCc3c[nH]c4ccccc34)CC2)cc1	1.3	-2.6	10.3	-7.5	-2.4	/
CCOC(=O)[C@]12CCCCC/C=C\1N(Cc1ccc(OC)cc1)C(=O)[C@H]2CC(=O)N1CCCCC1	0.1	3.5	-3.4	/	-1.0	/
SMILES	PRMT1 FP inh	ABHD4 inh	SIAE primary	TCR-CD3 inh	rCAG binder	PRMT1 inh conf
CC(=O)N1N=C(c2cccs2)CC1c1ccco1 (stereo unspecified)	-2.6	-2.5	0.7	13.8	1.9	/
Cc1nnc(SCC(=O)Nc2ccc(C(N)=O)cc2)n1-c1ccccc1	3.2	-5.4	2.0	3.3	-0.2	/
CCN(CC)C(=O)c1ccccc1NC(=O)c1cccc(S(=O)(=O)N(CC)CC)c1	0.3	-1.7	-3.7	5.8	-2.8	/
O=C1CCC/C1=C/Nc1ccc(Cl)cc1	0.8	-2.0	-2.9	-5.8	1.6	/
COc1cc(OC)c(C2CC(=O)N3CN(c4ccc(C)cc4)CSC3=C2C#N)cc1OC (stereo unspecified)	62.4*	17.1	-4.4	-3.7	33.5	92.9*
O=C(/C=C/c1ccco1)N(Cc1ccc(Cl)cc1)C1CCS(=O)(=O)C1 (stereo unspecified)	28.1*	-1.0	-1.3	-4.3	8.3	1.9
CN(C)CCn1nnnc1SCC1=C(C(=O)O)N2C(=O)[C@@H](NC(=O)Cc3csc(N)n3)[C@H]2SC1	45.6*	6.4	4.2	12.6	17.3	8.9
O=C(c1cccc(S(=O)(=O)N2CCCC2)c1)N1CCN(c2ccccc2)CC1	-3.0	-1.3	9.2	-2.5	-3.9	/
Cc1ccc(N2CSC3=C(C#N)C(c4cccs4)CC(=O)N3C2)cc1 (stereo unspecified)	52.1*	12.4	-2.6	1.5	28.9	34.2*
CN1CCN(C(=O)CCN2C(=O)/C(=C\c3ccccc3F)SC2=S)CC1	27.5*	-46.9	-6.2	-44.6	6.5	6.3
CC(C)(C)C(=O)OC12CCCN(C1)/C(=C/c1ccc(Cl)cc1)C2 (stereo unspecified)	0.6	3.2	6.2	/	2.7	/
CCc1c(O)nc(SCC(=O)Nc2ccc(Cl)cc2)n(-c2ccccc2)c1=O	37.6*	6.6	0.1	-7.1	9.9	35.1*
COc1ccc(C(=O)/C=C(\C)Nc2ccc(NC(C)=O)cc2)cc1	0.4	1.3	-2.5	-3.0	3.4	/
Nc1nc2ccc(S(=O)(=O)N3CCCCC3)cc2s1	29.6*	-0.7	7.9	-1.6	3.8	73.1*
CC1(C(=O)NS(=O)(=O)c2cccc(F)c2)CCN1C(=O)Cc1ccccc1 (stereo unspecified)	0.3	3.5	5.7	1.4	3.5	/
CN(C)CC(=O)N[C@H]1C[C@@H]2O[C@H](CO)CC[C@@H]2O[C@@H]1CCc1ccc(-c2ccc(F)cc2)cc1	6.0	-4.6	2.5	/	4.2	/
CC(C)(C)NC(=O)C(c1cccnc1)N(C(=O)c1cnc[nH]1)c1ccc(C(C)(C)C)cc1 (stereo unspecified)	-4.0	-2.1	-0.7	/	/	/
CCOC(=O)c1c(-c2ccc(C)cc2)csc1NC(=O)C1CC=CCC1C(=O)O (stereo unspecified)	3.2	-3.4	1.5	3.4	2.3	/
C/C(=N/NC(=O)c1cccnc1)c1cccc(O)c1	2.1	-1.4	8.8	/	-0.8	/
